Source: PubChem BioAssay (several laboratories)
Diaph inh CS = diaphorase inhibition or chemical oxidation counter-screen; 190,000 tested, 0.69% active; diaphorase resazurin-to-resorufin fluorescence, NADH, 16 min; bacterial (C. kluyveri) enzyme, not human; inhibition, % at 20 µM;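 active = primary screen inhibition at 20 µM above a set limit, cut at about 50% in these data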
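System: Bacterial diaphorase enzyme (C. kluyveri) | Incubation: 16-min room-temperature incubation before reading | Benchmarks: No-NADH positive control and DMSO neutral control | Measured by: Resorufin fluorescence 544/590 nm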
G6PDH CS = counter-screen for G6PDH assay hits: L. mesenteroides G6PDH inhibition. Purified L. mesenteroides G6PDH, diaphorase/resazurin coupled fluorescence, 45 min. inhibition, % at 5 µM. 200,000 tested, 0.12% active
Diaphorase act = activates diaphorase or chemically reduces, flagging diaphorase assay artifacts | Diaphorase/resazurin coupled assay, resorufin fluorescence, 16 min; stronger effect = higher value; 1 = vehicle wells, 0 = NADH-free wells | activation factor at 20 µM | 190,000 tested, 0.005% active | AID 1229;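 active = diaphorase activity raised at least twofold by the compound at 20 µM; inactive = activation factor below 2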
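Material: Clostridium kluyveri diaphorase, purified enzyme; Quantity: enzyme 0.07 U/mL final; Medium: HEPES pH 7.4 buffer with MgCl2 and Tween 20; Dosing: single compound dose of 20 µM, 1% DMSO final; Schedule: 16 min reaction at room temperature; Measured by: red resorufin fluorescence at 544/590 nm excitation/emission.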
L major viab = inhibitors of Leishmania major promastigote growth. inhibition, % at 10 µM. 200,000 tested, 9% active. Leishmania major promastigotes, resazurin fluorescence viability. AID 1063;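 note: promastigotes grown with compound for 44 hours at 28 °C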
PfGluPho inh = PfG6PD (Plasmodium falciparum) enzyme inhibition | PfGluPho enzyme, NADPH resazurin-diaphorase fluorescence | inhibition, % at 20 µM | 350,000 tested, 0.78% active | AID 504690;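 active = inhibition reaching at least a set limit at 20 µM in the primary screen, cut at about 59% in these data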
DTT redox prof = compounds producing H2O2 with reducing agent – biochemical, NIH compound library profiling, artefact control for MLSCN library redox annotation, primary screen. DTT-dependent redox cycling H2O2, phenol red/HRP absorbance; 100% = 100 µM peroxide control, 0% = buffer. activation, % at 10 µM. 200,000 tested, 0.03% active;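 active = activation of at least 50% relative to the plate's high and low controls in the primary single-dose screen; inactive = activation below 50%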;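 note: compound incubated with DTT at 0.8 mM final as the reducing agent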
A number is an active result. Many of the other results were omitted from the sample, so hits are more common in it than they were. Cut-off read from the data, not from the text of the source, unless noted: active = inhibition above about 50%; inactive = the rest.

Results for O=C(CNC(=O)c1cccc(Br)c1)N/N=C/c1cn[nH]c1-c1ccccc1 ?
Diaph inh CS: inactive; G6PDH CS: inactive; Diaphorase act: inactive; L major viab: 67; PfGluPho inh: inactive; DTT redox prof: inactive

What do the screens show for `O=C(NC(=S)N1CCN(c2ccc(Cl)cc2[N+](=O)[O-])CC1)c1ccco1`?
Diaph inh CS: inactive; G6PDH CS: inactive; Diaphorase act: inactive; L major viab: inactive; PfGluPho inh: inactive; DTT redox prof: inactive

What do the screens show for `C=CCc1cc(C)ccc1OCCOCCN1CCN(C)CC1`?
PfGluPho inh: inactive

What do the screens show for `O=C(COC(=O)c1ccccn1)Nc1ncc(C(F)(F)F)cc1Cl`?
Diaph inh CS: inactive; G6PDH CS: inactive; Diaphorase act: inactive; L major viab: inactive; PfGluPho inh: inactive; DTT redox prof: inactive

Results for Cc1ccc(CN2CCSc3ccc(C(=O)NC4CCN(Cc5ccccc5)CC4)cc32)cc1 ?
Diaph inh CS: inactive; G6PDH CS: inactive; Diaphorase act: inactive; L major viab: 90; PfGluPho inh: inactive; DTT redox prof: inactive

How did CCCSc1nc(C)cc(C)c1S(=O)(=O)c1ccccc1C do in these assays?
Diaph inh CS: inactive; G6PDH CS: inactive; Diaphorase act: inactive; L major viab: 94; PfGluPho inh: inactive; DTT redox prof: inactive

What do the screens show for `CCOC(=O)C(C)Sc1nc2c(c(-c3cccs3)c1C#N)CCC2` (stereo not given)?
Diaph inh CS: inactive; G6PDH CS: inactive; Diaphorase act: inactive; L major viab: 54; PfGluPho inh: inactive; DTT redox prof: inactive

Results for CCN(CC)C(=O)C1CCCN(c2ccc([N+](=O)[O-])cc2/C=N/NC(=O)c2ccc([N+](=O)[O-])cc2)C1 (stereo not given) ?
Diaph inh CS: inactive; G6PDH CS: inactive; Diaphorase act: inactive; L major viab: 53; PfGluPho inh: inactive; DTT redox prof: inactive

How did COc1cc(SC#N)ccc1N=Cc1c(C)[nH]n(-c2ccc(C)c(C)c2)c1=O do in these assays?
Diaph inh CS: inactive; G6PDH CS: inactive; Diaphorase act: inactive; L major viab: 99; PfGluPho inh: inactive; DTT redox prof: inactive

Results for Cc1ccc(C(=O)Cn2c(C(=O)/C=C/c3ccccc3)nc3ccccc32)cc1 ?
Diaph inh CS: inactive; G6PDH CS: inactive; Diaphorase act: inactive; L major viab: inactive; PfGluPho inh: inactive; DTT redox prof: inactive

Results for CSCC(C)N1CCC(CO)(CCc2ccccc2)CC1 (stereo not given) ?
Diaph inh CS: inactive; G6PDH CS: inactive; Diaphorase act: inactive; L major viab: 82.2; PfGluPho inh: inactive; DTT redox prof: inactive

How did COc1cccc(CNC(=O)c2cccc(Br)c2)c1 do in these assays?
Diaph inh CS: inactive; G6PDH CS: inactive; Diaphorase act: inactive; L major viab: 54.0; PfGluPho inh: inactive

How did CC1(C)CC2CC(C)(CN2S(=O)(=O)c2ccc(C(=O)Nc3ccc(S(=O)(=O)N4CCOCC4)cc3)cc2)C1 (stereo not given) do in these assays?
Diaph inh CS: inactive; G6PDH CS: inactive; Diaphorase act: inactive; L major viab: 99; PfGluPho inh: inactive; DTT redox prof: inactive

What do the screens show for `NC(N)=N/N=C/c1ccc(OCc2ccccc2Cl)cc1`?
Diaph inh CS: inactive; G6PDH CS: inactive; Diaphorase act: inactive; L major viab: 101; PfGluPho inh: inactive; DTT redox prof: inactive

What do the screens show for `C=CCc1c(C)nc2c(-c3ccccc3)cnn2c1N1CCOCC1`?
PfGluPho inh: inactive

Results for CC(C)CN1CCC(C(=O)N2CCN(c3ccccc3F)CC2)CC1 ?
Diaph inh CS: inactive; G6PDH CS: inactive; Diaphorase act: inactive; L major viab: 82; PfGluPho inh: inactive; DTT redox prof: inactive

How did OC(CN1CCN(c2ccccn2)CC1)Cn1c2ccccc2c2ccccc21 (stereo not given) do in these assays?
Diaph inh CS: inactive; G6PDH CS: inactive; Diaphorase act: inactive; L major viab: 99.7; PfGluPho inh: inactive; DTT redox prof: inactive
